Experiments:
[1] = system: Moloney murine leukemia virus; assay: Inhibition of Moloney murine leukemia virus reverse transcriptase using (riboadenylic acid)n(deoxythymidylic acid)12-18 as template primer by liquid scintillation counting
Procedure, shortened: (§1)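 30 μl mix of 50 mM Tris-HCl pH 8.3, 75 mM KCl, 10 mM DTT, 3 mM MgCl₂, 3 μg nuclease-free BSA, 0.5 μg template-primer, 2 mM dTTP or dGTP with 0.5 μCi matching [³H]-dNTP, and 5 units MMLV RT. Incubated 37° for 30 min, stopped with EDTA. Duplicate aliquots spotted on DE-81 paper, washed, and counted by liquid scintillation.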

[2] = system: Moloney murine leukemia virus; assay: Inhibition of Moloney murine leukemia virus reverse transcriptase using (ribocytidylic acid)n(deoxyguanylic acid)12-18 as template primer by liquid scintillation counting; procedure, shortened: as §1
[3] = Selectivity for Moloney murine leukemia virus reverse transcriptase over Escherichia coli DNA polymerase 1

Compound | ID50 [1] [µM] | ID50 [2] [µM] | fold change (FC) [3]
C[C@@H]1O[C@@H](OC[C@H]2O[C@@H](Oc3c(-c4ccc(O)c(O)c4)oc4cc(O)cc(O)c4c3=O)[C@H](O)[C@@H](O)[C@@H]2O)[C@H](O)[C@H](O)[C@H]1O | 7.27 | 7.33 | –
O=c1c(O)c(-c2ccc(O)c(O)c2)oc2cc(O)cc(O)c12 | 0.2 | 0.17 | 10
C[C@H]1O[C@@H](Oc2c(-c3cc(O)c(O)c(O)c3)oc3cc(O)cc(O)c3c2=O)[C@@H](O)[C@@H](O)[C@@H]1O | 10.1 | 9.69 | –
O=c1cc(-c2ccccc2)oc2cc(O)ccc12 | > 420 | > 420 | –
O=C1CC(c2ccccc2)Oc2ccccc21 (stereo not drawn) | > 446 | > 446 | –
O=c1c(O)c(-c2cc(O)c(O)c(O)c2)oc2cc(O)cc(O)c12 | 0.25 | 0.28 | 10
Oc1cc(O)c2c(c1)O[C@H](c1ccc(O)c(O)c1)[C@@H](O)C2 | 2.75 | 2.86 | –
O=c1c(O)c(-c2ccc(O)cc2)oc2cc(O)cc(O)c12 | 1.22 | 1.29 | 10
O=c1c(O)c(-c2ccccc2)oc2ccccc12 | > 420 | > 420 | –
COc1ccc([C@@H]2CC(=O)c3c(O)cc(O)cc3O2)cc1O | 20.9 | 22.1 | –
O=C1c2c(O)cc(O)cc2OC(c2ccc(O)c(O)c2)C1O (racemic) | 2.43 | 2.46 | 10
O=c1c(O)c(-c2ccc(O)c(O)c2)oc2cc(O)ccc12 | 0.28 | 0.24 | –
Oc1cc(O)c2c(c1)O[C@H](c1ccc(O)c(O)c1)[C@H](O)C2 | 2.58 | 2.65 | –
O=c1c(O)c(-c2ccc(O)cc2O)oc2cc(O)cc(O)c12 | 1.03 | 1.01 | 10
